In test [1] the test system is Staphylococcus aureus. Put plainly: Antibacterial activity against Staphylococcus aureus DSM1104 assessed as reduction in microbial growth preincubated for 60 mins under dark condition followed by 478 nm light irradiation and measured after 20 to 24 hrs by muller hinton broth based dilution assay. The test is classed as functional. Conditions: DSM1104, light or radiation study, time 21-25 hrs. The method in brief: (§1)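 PhotoMIC (modified EUCAST broth microdilution): 0.5 McFarland suspensions diluted 1:50 in Mueller-Hinton broth (bacteria, 2–8 × 10⁵ CFU/mL) or 1:10 in double-strength RPMI-1640 (yeast, 0.5–2.5 × 10⁵ CFU/mL); ≥10 concentrations, biological triplicates; 60 min dark preincubation, then 30 J/cm² irradiation or dark duplicate plate; 37 °C, 20–24 h; turbidity versus growth control, blanks subtracted.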

For test [2], the system named is Staphylococcus aureus. Description: Antibacterial activity against Staphylococcus aureus DSM1104 assessed as reduction in microbial growth preincubated for 60 mins under dark condition and measured after 20 to 24 hrs at room temperature by muller hinton broth based dilution assay. The test is classed as functional. Conditions: time 20-24 hrs. The essentials: (§2)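 Bacteria grown overnight at 37 °C for 15−18 h in the dark, then set to 0.5 McFarland (read at 600 nm) and diluted 1:50 in Müller-Hinton broth to (2–8) × 10⁵ CFU/mL. Dark plate held at room temperature, then incubated at 37 °C. After 20−24 h, turbidity was read against the untreated growth control, with blanks subtracted. Compounds tested at ≥10 concentrations in biological triplicate.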

For test [3], the system named is T-24. Put plainly: Photo index, ratio of EC50 for human T24 cells killed in the absence of light to EC50 for human T24 cells killed after irradiation. The test is classed as functional. The essentials: (§3)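 SRB assay: cells seeded in Opti-MEM with 2.4% FCS, treated 24 h later with 0.3–25.0 μM, medium replaced after 24 h. Duplicate plates were irradiated with blue light (468 nm, 9.3 J/cm²) or green light (519 nm, 30.0 J/cm²), or kept dark, then held 48 h at 37 °C, 5% CO₂. EC50 from Hill fit; photoindex = EC50 dark / EC50 irradiated.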

Test [4] deals with T-24. Put plainly: Phototoxicity against human T24 cells assessed as reduction in cell growth preincubated with compound for 24 hrs under dark condition and measured after 48 hrs by SRB assay. The test is classed as functional, cell-based. The settings on record: T-24, light or radiation study. The essentials:
(§4)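 Dark control plate processed the same way: cells (A549 2000, AGS 2500, T24 1500 per well) in Opti-MEM with 2.4% FCS, dosed at 25.0−0.3 μM 24 h after seeding. Medium renewed after 24 h, then 48 h further at 37 °C, 5% CO2 without light. SRB read-out at 540 nm after TCA fixation. EC50 with 95% CI from variable-slope fit.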
For orientation: The SRB assay estimates cell density from bound dye.

Test [5] has as its system Candida albicans. Put plainly: Antifungal activity against Candida albicans 501670 assessed as reduction in microbial growth preincubated for 60 mins under dark condition followed by 428 nm light irradiation and measured after 20 to 24 hrs by RPMI-1640 based dilution assay. The settings on record: Candida albicans, 501670, light or radiation study.
Test [6] deals with A549. Put plainly: Phototoxicity against human A549 cells assessed as reduction in cell growth preincubated with compound for 24 hrs under dark condition and measured after 48 hrs by SRB assay. The test is classed as functional, cell-based. The settings on record: A549, light or radiation study. The method in brief: as §4
For test [7], the system named is T-24. Description: Phototoxicity against human T24 cells assessed as reduction in cell growth preincubated with compound for 24 hrs followed by blue light irradiation at 468 nm for 7 mins 30 sec and measured after 48 hrs by SRB assay. The test is classed as functional, cell-based. The settings on record: T-24, light or radiation study. The method in brief: (§5)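 Cells (A549 2000, AGS 2500, T24 1500 per well) seeded in Opti-MEM with 2.4% FCS. After 24 h, treated with 25.0−0.3 μM (six levels). After another 24 h, medium was replaced and cells got blue light (468±27 nm, 9.3 J/cm²). Held 48 h at 37 °C, 5% CO2, then TCA-fixed and SRB-stained, read at 540 nm. EC50 from variable-slope fit with 95% CI.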

The subject of test [8] is Escherichia coli. Put plainly: Antibacterial activity against Escherichia coli DSM1103 assessed as reduction in microbial growth preincubated for 60 mins under dark condition followed by 530 nm light irradiation and measured after 20 to 24 hrs by muller hinton broth based dilution assay. The test is classed as functional. The settings on record: DSM1103, light or radiation study, time 21-25 hrs. The method in brief: as §1

The test system of test [9] is A549. Description: Photo index, ratio of EC50 for human A549 cells killed in the absence of light to EC50 for human A549 cells killed after irradiation. The test is classed as functional. The essentials: as §3
Test [10] relates to A549. Put plainly: Phototoxicity against human A549 cells assessed as reduction in cell growth preincubated with compound for 24 hrs followed by blue light irradiation at 468 nm for 7 mins 30 sec and measured after 48 hrs by SRB assay. The test is classed as functional, cell-based. Conditions: A549, light or radiation study. The method in brief:
as §5

The test system of test [11] is Candida albicans. Put plainly: Antifungal activity against Candida albicans 501670 assessed as reduction in microbial growth preincubated for 60 mins under dark condition followed by 530 nm light irradiation and measured after 20 to 24 hrs by RPMI-1640 based dilution assay. The settings on record: Candida albicans, 501670, light or radiation study.
Test [12] has as its system AGS. Description: Phototoxicity against human AGS cells assessed as reduction in cell growth preincubated with compound for 24 hrs followed by blue light irradiation at 468 nm for 7 mins 30 sec and measured after 48 hrs by SRB assay. The test is classed as functional, cell-based. The settings on record: light or radiation study. The method in brief: as §5
The subject of test [13] is Candida albicans. Description: Antifungal activity against Candida albicans 501670 assessed as reduction in microbial growth preincubated for 60 mins under dark condition followed by 478 nm light irradiation and measured after 20 to 24 hrs by RPMI-1640 based dilution assay. The settings on record: Candida albicans, 501670, light or radiation study.
The subject of test [14] is AGS. Description: Photo index, ratio of EC50 for human AGS cells killed in the absence of light to EC50 for human AGS cells killed after irradiation. The test is classed as functional. The essentials: as §3
In test [15] the test system is Escherichia coli. Description: Antibacterial activity against Escherichia coli DSM1103 assessed as reduction in microbial growth preincubated for 60 mins under dark condition and measured after 20 to 24 hrs at room temperature by muller hinton broth based dilution assay. The settings on record: time 20-24 hrs. The test is classed as functional. The essentials:
as §2

The test system of test [16] is Escherichia coli. Description: Antibacterial activity against Escherichia coli DSM1103 assessed as reduction in microbial growth preincubated for 60 mins under dark condition followed by 428 nm light irradiation and measured after 20 to 24 hrs by muller hinton broth based dilution assay. The test is classed as functional. The settings on record: DSM1103, light or radiation study, time 21-25 hrs. The method in brief: as §1

In test [17] the test system is Staphylococcus aureus. Put plainly: Antibacterial activity against Staphylococcus aureus DSM1104 assessed as reduction in microbial growth preincubated for 60 mins under dark condition followed by 428 nm light irradiation and measured after 20 to 24 hrs by muller hinton broth based dilution assay. The test is classed as functional. The settings on record: DSM1104, light or radiation study, time 21-25 hrs. The method in brief:
as §1

In test [18] the test system is Escherichia coli. Description: Antibacterial activity against Escherichia coli DSM1103 assessed as reduction in microbial growth preincubated for 60 mins under dark condition followed by 478 nm light irradiation and measured after 20 to 24 hrs by muller hinton broth based dilution assay. The test is classed as functional. The settings on record: DSM1103, light or radiation study, time 21-25 hrs. The method in brief:
as §1

Test [19] concerns Candida albicans. Description: Antifungal activity against Candida albicans 501670 assessed as reduction in microbial growth preincubated for 60 mins under dark condition and measured after 20 to 24 hrs at room temperature by RPMI-1640 based dilution assay.
Test [20] relates to AGS. Put plainly: Phototoxicity against human AGS cells assessed as reduction in cell growth preincubated with compound for 24 hrs under dark condition and measured after 48 hrs by SRB assay. The test is classed as functional, cell-based. Conditions: light or radiation study. The essentials: as §4
The test system of test [21] is Staphylococcus aureus. Put plainly: Antibacterial activity against Staphylococcus aureus DSM1104 assessed as reduction in microbial growth preincubated for 60 mins under dark condition followed by 530 nm light irradiation and measured after 20 to 24 hrs by muller hinton broth based dilution assay. The test is classed as functional. The settings on record: DSM1104, light or radiation study, time 21-25 hrs. The method in brief: as §1

A value given as a limit tells only on which side of the number the result lay.

Consider `Cc1cc(O)c2c(c1)C(=O)c1cc(O)cc(O)c1C2=O` [EMODIN], for which the minimum inhibitory concentration (MIC) (as a rule, the lowest concentration that inhibits growth of the organism) in [1] was 1.85 µM; in test [2], > 92 µM; in test [5], 0.37 µM; in [8], > 92 µM; in test [11] it was 46 µM; in test [13], 2.78 µM. Besides, the minimal inhibitory concentration (MIC) in test [15] is > 92 µM; in test [16], 11.1 µM; in test [17], 1.85 µM; in [18] it was > 92 µM; in test [19] it was > 92 µM; in test [21], 11.1 µM. Besides, the results for the “Ratio EC50” value in [3], in test [9] and in test [14] were >15, 7 and >16, respectively. Moreover, the EC50 – broadly, the concentration giving half of the maximal effect – was > 25 µM in test [4]; 19 µM in [6]; 1.7 µM in test [7]; 2.9 µM in [10]; 1.5 µM in [12]; > 25 µM in test [20].

The values above are taken from ChEMBL document CHEMBL5370587, “Fungal Anthraquinone Photoantimicrobials Challenge the Dogma of Cationic Photosensitizers” (J Nat Prod, 2023).
